# Active and inactive are the calls of the source. The rule behind the calls is not given here.
# Key:
# SK-BR-3 = test: Antiproliferative activity against human SKBR3 cells assessed as reduction in cell viability; assay type: functional, cell-based
# MCF7 = test: Antiproliferative activity against human MCF7 cells assessed as reduction in cell viability; assay type: functional, cell-based
# Heat shock protein HSP90 [1] = target: T1, Heat shock protein HSP90 (Homo sapiens, UniProt P07900+P08238); test: Inhibition of HSP90 at C-terminus in human SKBR3 cell lysates assessed as induction of Her2 protein degradation at 0.1 to 10 uM after 24 hrs by Western blot analysis; assay type: cell-based; conditions: SK-BR-3
# Method in brief: (§1)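 SKBr3 breast cancer cells were treated for 24 h and then lysed. Hsp90-dependent client proteins and Hsp70 in the lysates were analysed by Western blot. Geldanamycin at 500 nM served as the reference treatment. Blot images were quantified.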
# Heat shock protein HSP90 [2] = target: T1, Heat shock protein HSP90; test: Inhibition of HSP90 at N-terminus in human SKBR3 cell lysates assessed as induction of heat shock response by measuring increase in HSP70 protein level at 0.1 to 10 uM after 24 hrs by Western blot analysis; assay type: cell-based; conditions: sk-br-3, 24 h; method in brief: as §1
# Heat shock protein HSP90 [3] = target: T1, Heat shock protein HSP90; test: Inhibition of HSP90 at C-terminus in human SKBR3 cell lysates assessed as induction of AKT protein degradation at 0.1 to 10 uM after 24 hrs by Western blot analysis; assay type: cell-based; conditions: SK-BR-3; method in brief: as §1
# Heat shock protein HSP90 [4] = target: T1, Heat shock protein HSP90; test: Inhibition of HSP90 at C-terminus in human SKBR3 cell lysates assessed as induction of CDK4 protein degradation at 0.1 to 10 uM after 24 hrs by Western blot analysis; assay type: cell-based; conditions: SK-BR-3; method in brief: as §1
# Heat shock protein HSP90 [5] = target: T1, Heat shock protein HSP90; test: Inhibition of HSP90 at C-terminus in human SKBR3 cell lysates assessed as induction of Raf1 protein degradation at 0.1 to 10 uM after 24 hrs by Western blot analysis; assay type: cell-based; conditions: SK-BR-3; method in brief: as §1
# Heat shock protein HSP90 [6] = target: T1, Heat shock protein HSP90; test: Inhibition of HSP90 at C-terminus in human SKBR3 cell lysates at 0.5 to 5 times antiproliferative EC50 after 24 hrs by Western blot analysis; assay type: cell-based; conditions: SK-BR-3; method in brief: as §1
Compound,EC50 (SK-BR-3) [µM],EC50 (MCF7) [µM],further results
CCOC(=O)C(=O)Nc1ccc2nc(NC(=O)c3ccc(OC)cc3)sc2c1,10.7,> 50,
CCOC(=O)C(=O)Nc1ccc2nc(NC(=O)c3cc4ccccc4[nH]3)sc2c1,5.41,8.99,
CCOC(=O)C(=O)Nc1ccc2nc(NC(=O)c3cc4cc(OC)ccc4[nH]3)sc2c1,0.86,7.03,inhibition (Heat shock protein HSP90 [1]): Active; inhibition (INH) (Heat shock protein HSP90 [2]): Not Active; inhibition (Heat shock protein HSP90 [3]): Active; inhibition (Heat shock protein HSP90 [4]): Active; inhibition (Heat shock protein HSP90 [5]): Active
CCOC(=O)C(=O)Nc1nc2ccc(NC(=O)c3cc(Br)c[nH]3)cc2s1,27.9,41.3,
COc1ccc2[nH]c(C(=O)Nc3nc4ccc(NC(=O)C(=O)c5ccccc5)cc4s3)cc2c1,> 50,> 50,
CCOC(=O)C(=O)Nc1nc2ccc(NC(=O)c3ccccc3)cc2s1,9.73,> 50,
CCOC(=O)C(=O)Nc1ccc2nc(NC(=O)c3ccc4c(c3)OCO4)sc2c1,> 50,> 50,
CCOC(=O)C(=O)Nc1nc2ccc(NC(=O)c3cc4ccccc4[nH]3)cc2s1,6.94,11.2,
CCOC(=O)C(=O)Nc1ccc2nc(NC(=O)c3cc(Br)c(Br)[nH]3)sc2c1,2.41,> 50,inhibition (Heat shock protein HSP90 [6]): Active
CCOC(=O)C(=O)Nc1ccc2nc(NC(=O)c3cc4cc(C)ccc4[nH]3)sc2c1,2.81,10.1,
CCOC(=O)C(=O)Nc1ccc2nc(NC(=O)c3cc4ccc(OC)cc4[nH]3)sc2c1,6.7,> 50,
CC(=O)C(=O)Nc1ccc2nc(NC(=O)c3cc4ccccc4[nH]3)sc2c1,> 50,> 50,
CC(=O)Nc1nc2ccc(NC(=O)c3cc(Br)c(Br)[nH]3)cc2s1,> 50,> 50,
CCOC(=O)C(=O)Nc1ccc2nc(NC(=O)c3ncccn3)sc2c1,> 50,> 50,
Cc1ccc2[nH]c(C(=O)Nc3nc4ccc(NC(=O)C(=O)c5ccccc5)cc4s3)cc2c1,> 50,> 50,
CCOC(=O)C(=O)Nc1ccc2nc(NC(=O)c3cc4cc(CC)ccc4[nH]3)sc2c1,20.6,25.3,
CCOC(=O)C(=O)Nc1nc2ccc(NC(=O)c3cc(Br)c(Br)[nH]3)cc2s1,3.59,10.1,
